Screening results: PubChem, Sanford-Burnham Center for Chemical Genomics
Compounds with a hit are over-represented: about 1.1% of the library has one in this group of screens.
G6PDH counter – counter-screen for G6PDH assay hits: L. mesenteroides G6PDH inhibition | Purified L. mesenteroides G6PDH, diaphorase/resazurin coupled fluorescence, 45 min | inhibition, % at 5 µM | 0.12% of 200,000 active | AID 1020; in the data active means inhibition above about 50%
PMI activator – activators of human phosphomannose isomerase; P34949; purified human PMI, coupled resazurin fluorescence, 20 min; active compounds read high; 1 = vehicle control, 0 substrate-free wells; activation factor at 20 µM; 0.005% of 190,000 active; AID 1214;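 active means activation factor of 2 or more at 20 µM, relative to plate controls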
Target sequence (P34949 whole entry, looked up): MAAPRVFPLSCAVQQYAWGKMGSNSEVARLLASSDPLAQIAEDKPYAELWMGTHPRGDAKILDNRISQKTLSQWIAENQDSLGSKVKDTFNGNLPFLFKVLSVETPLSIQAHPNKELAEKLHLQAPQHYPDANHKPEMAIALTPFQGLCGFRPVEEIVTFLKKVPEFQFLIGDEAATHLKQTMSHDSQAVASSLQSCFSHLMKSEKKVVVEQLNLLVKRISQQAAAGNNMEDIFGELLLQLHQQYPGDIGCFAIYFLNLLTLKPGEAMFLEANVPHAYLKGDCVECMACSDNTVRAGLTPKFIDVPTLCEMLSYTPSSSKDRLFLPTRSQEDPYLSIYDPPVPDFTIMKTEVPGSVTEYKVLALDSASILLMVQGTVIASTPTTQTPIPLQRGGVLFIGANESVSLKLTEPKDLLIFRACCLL
PMI act satM6P – activators of human phosphomannose isomerase at near-saturating mannose 6-phosphate. coupled PMI enzyme assay, resazurin fluorescence, 20 min; active compounds read high; 1 = untreated enzyme, 0 = substrate-free blank. 0.34% of 190,000 active. P34949. activation factor at 20 µM;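 active means activation factor of 2 or more at 20 µM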
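Test system: Human PMI in coupled enzyme assay | Input: 15 ng/mL PMI | Medium: HEPES-buffered pH 7.4 with magnesium and detergent | Compound: One concentration, 20 µM, in 1% DMSO | Incubation: Enzyme reaction with compound 20 min at room temperature | Detection: Diaphorase-driven resazurin-to-resorufin fluorescence, excitation 544, emission 590 nm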
Diaphorase inh – inhibits diaphorase or chemically oxidizes, flagging diaphorase assay artifacts; diaphorase resazurin-to-resorufin fluorescence, NADH, 16 min; bacterial (C. kluyveri) enzyme, not human; 0.69% of 190,000 active; inhibition, % at 20 µM; AID 1217;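 active means primary screen inhibition at 20 µM above a set limit, cut at about 50% in these data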;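 further: plate controls were DMSO with full reaction for no effect and wells lacking NADH for full effect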
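System: Diaphorase enzyme from Clostridium kluyveri | Amount: Enzyme working solution with 0.14 U/mL diaphorase | Benchmarks: No-NADH positive control and DMSO neutral control | Signal: Fluorescence of resorufin formed from resazurin, Ex 544/Em 590 nm | Schedule: 16-min room-temperature incubation before reading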
Diaphorase act – diaphorase activation or chemical reduction counter-screen | Diaphorase/resazurin coupled assay, resorufin fluorescence, 16 min; active compounds read high; 1 = vehicle wells, 0 = NADH-free wells | activation factor at 20 µM | 0.005% of 190,000 active | AID 1229;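 active means diaphorase activity raised at least twofold by the compound at 20 µM; inactive means activation factor below 2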
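Material: bacterial diaphorase enzyme (C. kluyveri); amount: enzyme 0.07 U/mL final; reagent: NADH substrate 0.114 mM plus resazurin dye 0.1 mM, final; doses: single compound dose of 20 µM, 1% DMSO final; timing: 16 min enzyme reaction, ambient temperature; measured by: fluorescence of resorufin, 544 nm excitation, 590 nm emission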
Starred values were filed as active, the others as inactive.

SMILES	G6PDH counter	PMI activator	PMI act satM6P	Diaphorase inh	Diaphorase act
Oc1c(C(c2ccccc2Cl)N2CCCC2)ccc2cccnc12 (stereo not given)	8	0.7	0.9	55*	0.4
Cc1ccc(N=CC2=C(O)CC(c3ccc(Cl)cc3)CC2=O)cc1 (stereo not given)	10	1	1	5	1
Cc1ccc(C(=O)N/C(=C\c2ccccc2F)c2nc(=S)[nH][nH]2)cc1	4	1.3	1.3	51*	0.5
COc1cc(/C=N/NC(=O)COc2ccccc2C)ccc1OC(=O)c1cccs1	3	0.9	0.9	22	0.8
COc1ccc(OC)c(C(=O)Cn2c3[n+](c4ccc(C(F)(F)F)cc42)CCCCC3)c1	-2	1	1	4	1
Cc1cc(NC(=O)CCCC(=O)NCc2cccs2)no1	1	1	1	19	0.8
Cc1ccc(/C=C2\SC(=S)N(C3CCS(=O)(=O)C3)C2=O)cc1 (stereo not given)	10	1.1	1	-2	1
Fc1ccccc1/C=C1\CCCC2=C1NC(=S)NC2c1ccccc1F (stereo not given)	-4	1.7	2.2*	8	0.9
CCN(CC)CCN1C(=O)C(O)=C(C(=O)c2ccco2)C1c1ccccn1 (stereo not given)	10	1.4	1.6	60*	0.4
COc1cccc(CNc2ccc(N3CCC(C)CC3)cc2)c1OC	3	0.3	0.4	63*	0.4
COc1cc(/C=C(\C#N)c2nn(CCO)c(N)c2C#N)cc(OC)c1OC	2	1.6	2.2*	10	0.9
COc1cc(CN2CCN(c3ccccc3F)CC2)cc(OC)c1O	54*	0.7	0.8	40	0.6
CN1C(=O)C(Cl)(Cl)C(=O)c2ccccc21	25	0.2	0.3	76*	0.2
Clc1ncc(CN2CCN(c3ccccc3)CC2)s1	7	1.1	1	13	0.9
CCN=C(NCC)SC1CC(=O)N(c2cccc(OCC)c2)C1=O (stereo not given)	-3	1	1	10	0.9
O=C(O)C1OC(Oc2cc3oc(-c4ccccc4)cc(=O)c3c(O)c2O)C(O)C(O)C1O (stereo not given)	30	1	1.2	24	0.8
S=C1NC2=C(CCC/C2=C\c2ccccc2)C(c2ccccc2)N1 (stereo not given)	-8	1.6	2.4*	11	0.9
CC(=O)C(C(C)=O)c1c(Cl)c(O)c(O)c2c(C(=O)c3ccccc3)coc12	7	0.4	0.4	67*	0.3
COC(=O)c1sc(NC(=S)NC(=O)c2ccccc2C)nc1C	8	0.9	1	23	0.8
Cn1c(Cc2ccccc2)nnc1SCc1cc(=O)n2ccsc2n1	14	1.1	1.1	4	1
CC1(C)C(c2ccco2)=[N+]([O-])C2(CCCCC2=O)N1O (stereo not given)	1	1.2	1.2	4	1
O=C(CCCN1C(=O)/C(=C\c2ccco2)SC1=S)Nc1ccc2ccccc2c1	-19	1.1	1.1	23	0.8
COc1cc2c(cc1NC(=O)C(C)Sc1ccc(C)cc1)oc1ccccc12 (stereo not given)	0	0.8	0.8	76*	0.2
Oc1ccccc1/C=N/n1cnn(Cc2ccccc2Cl)c1=S	-29	1	1.2	-1	1
N#Cc1c(N2CCCC(O)C2)nc(N)c2c(N)nc3c(c12)CC(=O)N3C12CC3CC(CC(C3)C1)C2 (stereo not given)	50	0.4	0.4	55*	0.4
SMILES	G6PDH counter	PMI activator	PMI act satM6P	Diaphorase inh	Diaphorase act
Oc1ccc(Cl)cc1C=Nc1ccc2c3c(cccc13)CC2	34	0.5	0.3	60*	0.4
Cc1ccc(N2CSC3=C(C#N)C(c4cccs4)CC(=O)N3C2)cc1 (stereo not given)	22	1.3	1.7	46	0.5
CCN(CC)S(=O)(=O)c1ccc(C(=O)NCCc2cc3c(OC)ccc(OC)c3[nH]c2=O)cc1	14	0.8	0.8	24	0.8
O=C(c1ccccc1)c1coc2c1C(=O)c1ccccc1C2=O	53*	1.4	0.7	-16	1.2
COc1ccc(C)cc1NC(=O)C(=O)N/N=C(\C)CC(=O)Nc1cccnc1	7	1.1	1.2	5	0.9
CC(C)N1C(=O)/C(=C\c2nc3ccccc3c(=O)[nH]2)c2ccccc21	-2	1.1	1	56*	0.4
CC1=C(C)/C(=N\OS(=O)(=O)c2ccc(C)cc2)C=CC1=O	32	0.2	0.2	101*	0
c1ccc(-c2nnc(CN3CCC4(CC3)OCCO4)o2)cc1	-11	0.9	0.9	12	0.9
CCc1nn2c(NCCOC)cc(C)nc2c1-c1ccc(F)cc1	7	0.9	0.8	15	0.8
Cc1ccsc1C1Nc2ccc3ncccc3c2C2=C1C(=O)CC(C)(C)C2 (stereo not given)	14	0.7	0.5	53*	0.5
Cc1c(Br)c(=O)oc2c(Br)c(O)c(O)cc12	26	0.9	1.3	75*	0.2
c1coc(-c2nc3ccccc3nc2-c2ccco2)c1	21	1.1	0.7	80*	0.2
Cc1cccc(N=Cc2c(O)cc(C)oc2=O)c1	4	1.1	1	-5	1
COCCOC(=O)C1=C(C)NC2(O)c3ccccc3C(=O)C12O (stereo not given)	6	0.3	0.3	74*	0.3
Cc1ccc(CSCC(=O)NCc2cccs2)cc1	1	1	0.9	17	0.8
CCCCCC1(C)NC(=S)N(c2ccccc2)N1 (stereo not given)	-3	2*	3.1*	-1	1
O=C1NC2(CCC3(CC2)OCCO3)NN1c1ccc(Cl)cc1	3	1.8	2.7*	0	1
O=C(NCCOc1ccccc1)C(=O)NCC1CCCO1 (stereo not given)	17	0.8	1	14	0.9
CC(=O)N1CCN(CC(=O)c2ccc(Br)cc2)CC1	0	1.8	2.4*	9	0.9
CC(Cl)C(=O)c1ccc2c(c1)CCN2C(=O)C1CC1 (stereo not given)	6	1.3	1.3	62*	0.4
CCN(CC)S(=O)(=O)c1cc(C(=O)OCC(=O)Nc2cccc(Br)c2)ccc1F	-2	0.9	0.9	23	0.8
CCOC(=O)C1=C(C)NC2(O)c3ccccc3C(=O)C12O (stereo not given)	6	0.9	0.8	9	0.9
NN/C(=C\[N+](=O)[O-])Nc1ccccc1	-7	1.7	2.6*	6	0.9
